We go through two molecules from paper PMC5824357 (RNA, 2018).

Ends that are not written are not given here. MBP = not defined here; MS2 = not defined here; HA = not defined here

Assay [1] relates to β-globin-6xMS2bs reporter. Description: Tethering assay in human HEK293T cells. The class given is cell-based. As to conditions: MS2-HA-tagged, three independent experiments.
Assay [2] concerns Dm NOT1-CN9BD–CAF40 complex. Description: In vitro MBP pull-down, Dm CN9BD–CAF40. The class given is binding, Drosophila melanogaster. The conditions noted are these: MBP-tagged proteins, amylose resin, 50 mM HEPES pH 7.5, 200 mM NaCl, 2 mM DTT, 1 h; SDS-PAGE, Coomassie. An outline of the steps: (§1)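 Proteins were expressed in E. coli BL21 (DE3) Star overnight at 20°C. Tethered-protein constructs carried an N-terminal MBP tag and were purified by amylose resin, anion exchange and gel filtration. MBP (20 µg, negative control) or MBP fusion (40 µg) was incubated 1 h with equimolar purified CCR4–NOT modules plus amylose resin. Beads were washed five times and eluted with 25 mM maltose. Eluates were TCA-precipitated and analysed by SDS-PAGE/Coomassie.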

Assay [3] concerns catalytic module (containing Hs CCR4a). Description: In vitro MBP pull-down, Hs catalytic module. As to conditions: recombinant proteins. It is filed as binding, human.
The subject of a further assay is NOT1 (GFP-tagged). Description: Coimmunoprecipitation in S2 cells, NOT1. It is filed as binding, Drosophila melanogaster. As to conditions: HA-tagged Bam, S2 cell lysates, RNaseA.
The next assay deals with Hs CCR4-NOT subcomplexes. Description: In vitro MBP pull-down, other Hs CCR4–NOT subcomplexes. The conditions noted are these: NOT1-10-11 module, catalytic module, CD, NOT3 N-terminal coiled coil, MBP-tagged Bam, pH 7.5, 1 h. The class given is binding, human. Summed up:
as §1

A further assay concerns endogenous CAF40. Description: SBP pull-down in HEK293T cells, CAF40. The conditions noted are these: V5-SBP-tagged, wild-type HEK293T, RNaseA. It is filed as binding, human. An outline of the steps: (§2)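 HEK293T cells expressed V5-SBP-tagged full-length test protein, with V5-SBP-MBP as negative control. SBP pull-down from lysates was done in the presence of RNaseA. Input (1.5% of V5-SBP proteins, 1% of endogenous CCR4–NOT subunits) and bound fractions (10% and 30%, respectively) were analysed by western blotting with ECL detection.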

A further assay concerns NOT3 (GFP-tagged). Description: Coimmunoprecipitation in S2 cells, NOT3. The class given is binding, Drosophila melanogaster. As to conditions: HA-tagged Bam, S2 cell lysates, RNaseA.
For another assay, the system named is endogenous NOT1. Description: SBP pull-down in HEK293T cells, NOT1. It is filed as binding, human. Summed up: as §2
The next assay deals with HA-tagged CCR4. Description: SBP pull-down in HEK293T cells, CCR4. It is filed as binding. An outline of the steps: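 Control or CAF40-null HEK293T cells coexpressed HA-CCR4 with V5-SBP-tagged full-length test protein or V5-SBP-MBP negative control. SBP pull-down was done in lysates containing RNaseA. Input (1.5% V5-SBP proteins, 1% CCR4–NOT subunits) and bound (10% and 30%) fractions were western blotted with ECL detection.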

Assay [4] has as its system F-Luc-5BoxB mRNA. Description: Tethering assay in S2 cells, F-Luc-5BoxB reporter. It is filed as cell-based, Drosophila melanogaster.
For assay [5], the system named is F-Luc-5BoxB mRNA. Description: mRNA half-life in S2 cells after actinomycin D. It is filed as cell-based, Drosophila melanogaster. The conditions noted are these: actinomycin D 5 µg/ml; northern blot. Summed up: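 S2 cells were Effectene-transfected with F-Luc-5BoxB reporter, R-Luc control and λN-HA-tagged test protein. Three days post-transfection they were treated with actinomycin D (5 µg/ml final) and collected at successive time points. Reporter mRNA remaining was measured by northern blotting of total RNA.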

Another assay relates to CCR4 (GFP-tagged). Description: Coimmunoprecipitation in S2 cells, CCR4. The class given is binding, Drosophila melanogaster. The conditions noted are these: HA-tagged Bam, S2 cell lysates, RNaseA.
The test system of assay [6] is Dm NOT1-CN9BD–CAF40 complex (containing CAF40 V186E or 2xMut). Description: In vitro MBP pull-down, Dm CN9BD–CAF40 with CAF40 mutants. The class given is binding, Drosophila melanogaster. As to conditions: MBP-tagged Bam, pH 7.5, 1 h. Summed up:
as §1

For the next assay, the system named is F-Luc-5BoxB-A95C7-HhR. Description: Tethering assay in S2 cells, F-Luc-5BoxB-A95C7-HhR reporter. The class given is cell-based, Drosophila melanogaster.
A further assay relates to NOT2 (GFP-tagged). Description: Coimmunoprecipitation in S2 cells, NOT2. It is filed as binding, Drosophila melanogaster. The conditions noted are these: HA-tagged Bam, S2 cell lysates, RNaseA.
In a further assay the test system is endogenous NOT2. Description: SBP pull-down in HEK293T cells, NOT2. The class given is binding, human. Summed up:
as §2

The test system of the next assay is Hs CN9BD–CAF40 complex. Description: In vitro MBP pull-down, human CN9BD–CAF40. The class given is binding. As to conditions: MBP-tagged proteins, amylose resin, 50 mM HEPES pH 7.5, 200 mM NaCl, 2 mM DTT, 1 h; SDS-PAGE, Coomassie. An outline of the steps:
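The Hs complex was MBP-NOT1-CN9BD (V1351–L1588) co-expressed in E. coli with His6-CAF40 (R19–E285), purified on amylose, tags removed by HRV3C, then heparin and gel filtration. MBP (20 µg, control) or MBP fusion (40 µg) was incubated 1 h with equimolar complex and amylose resin. Beads were washed five times, eluted with 25 mM maltose, TCA-precipitated and analysed by SDS-PAGE/Coomassie.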

The next assay deals with Dm CAF40 (V186E). Description: Coimmunoprecipitation in S2 cells, CAF40 V186E. It is filed as binding, Drosophila melanogaster. The conditions noted are these: HA-tagged Bam, S2 cell lysates, RNaseA.
The test system of another assay is Dm CAF40 (GFP-tagged). Description: Coimmunoprecipitation in S2 cells, CAF40. The conditions noted are these: HA-tagged Bam, S2 cell lysates, RNaseA. The class given is binding, Drosophila melanogaster.
A further assay has as its system endogenous NOT3. Description: SBP pull-down in HEK293T cells, NOT3. It is filed as binding, human. An outline of the steps: as §2
[7] abbreviates: V5-SBP-tagged, wild-type HEK293T, RNaseA.

Turning to “CBM alone fused to MBP: MS2-HA-MBP-Bam 13–36 ({MS2-HA-MBP}-DDQQLDHNFKQMEEHLALMVEGNE; reading uncertain; UniProt P22745 13-36, looked up, fragment)”, the “degradation/repression of β-globin-6xMS2bs reporter” value in assay [1] was “as active as full-length Bam”.

B1: Bam: Drosophila melanogaster Bag-of-marbles, Uniprot P22745, residues 1–442, variously tagged (protein)
chain: MLNARDVCPEGNDDQQLDHNFKQMEEHLALMVEGNENEDPRKATCEYEDTNEDGATCTSGVLSEIQENFGRLRLCDVTAPLLEFHGLDCLQQIQKRSRHFAFDGSPAKKSRSGGVLVTGPKQKQLQKENVWNRKSKGSASADNIEKLPITIEKLHMIGLHGDCLEHNAVLRLMNLFRSLHDHLTADLGFSRQNSMPSDYLFDMPVKSTMPKSLNVRYQLQVLCTKVERFLVQQRRTLEANRHFDFEKYDECDKLLKGFASYLDNFKLLLKPKMRNRNGNSGSNADKFHTQRMERLLIGLRDWIKAAHLSVHVFNWEMDLEHRYSGAMTESHKSLNERAILLSGAELRAAEARGISAEDLFIAQRYKLGGPIYCVLEQHEFLSALIANPETYFPPSVVAICGPQKLGAVSMEQPSASEEEFEETEEVPSSPPRHTGRVPRFRS
modifications: left off: MBP, N-terminal, kept
As for B1, the interaction in pull-down entry in [2] is “also interacted with the Dm CN9BD–CAF40 module”. Also, in assay [3], the “direct interaction with the catalytic module” value is recorded as “did not observe a direct interaction” and the “displacement of CAF1-NOT1 subcomplex from CCR4a” value is given as “did not competitively displace the CAF1-NOT1 subcomplex from CCR4a”. Also, the “coimmunoprecipitation with NOT1” value with NOT1 (GFP-tagged) was “interacted with NOT1, NOT2, NOT3, CCR4, and CAF40”. Also, the “interaction in pull-down with any other subcomplex” value in the assay with Hs CCR4-NOT subcomplexes is listed as “not with any other subcomplex”. Moreover, in the assay with endogenous CAF40, the “pull-down of endogenous CAF40” value is “pulled down all of the tested subunits”. The “coimmunoprecipitation with NOT3” value in the assay on NOT3 (GFP-tagged) was “interacted with NOT1, NOT2, NOT3, CCR4, and CAF40”. For the same molecule, the “pull-down of endogenous NOT1, CAF40-null cells” value in the assay with endogenous NOT1 (CAF40-null HEK293T) is “did not interact with endogenous NOT1, NOT2 and NOT3”. In addition, in the assay on endogenous NOT1 (setting [7]), the “pull-down of endogenous NOT1” value is listed as “pulled down all of the tested subunits”. The “pull-down of HA-tagged CCR4, CAF40-null cells” value in the assay with HA-tagged CCR4 (CAF40-null HEK293T) was “did not interact”. In addition, in the assay with HA-tagged CCR4 (setting [7]), the “pull-down of HA-tagged CCR4” value is “as well as HA-tagged CCR4”. Moreover, in the assay on F-Luc-5BoxB mRNA [4] (CAF40 KD (∼10% of control levels)), the “tethering activity in CAF40-depleted cells” value is given as “partially suppressed Bam activity”. Besides, the “repression in CAF40-depleted cells complemented with CAF40 V186E” value with F-Luc-5BoxB mRNA [4] (CAF40 KD + CAF40 V186E) is “not by expression of the CAF40 V186E mutant”. In addition, the “repression in CAF40-depleted cells complemented with wild-type CAF40” value in the assay with F-Luc-5BoxB mRNA [4] (CAF40 KD + wild-type CAF40) is listed as “restored by transient expression of wild-type CAF40”. Moreover, the “F-Luc-5BoxB mRNA degradation in DCP2-depleted cells” value with F-Luc-5BoxB mRNA [4] (DCP2 knockdown, DCP2 E361Q overexpressed) is “impaired”. Further, the “F-Luc activity in DCP2-depleted cells” value in the assay with F-Luc-5BoxB mRNA [4] (DCP2 knockdown, DCP2 E361Q overexpressed, F-Luc activity) was “not restored”. For the same molecule, the “tethering activity in cells overexpressing CAF40 V186E” value in the assay with F-Luc-5BoxB mRNA [4] (GFP-CAF40 V186E overexpressed) is recorded as “suppressed in cells overexpressing the CAF40 V186E mutant”. Also, in the assay on F-Luc-5BoxB mRNA [4] (GFP-CAF40 wild-type overexpressed), the “tethering activity in cells overexpressing CAF40 wild-type” value is given as “not when CAF40 wild-type was overexpressed”. The “F-Luc-5BoxB mRNA degradation after NOT1 depletion” value with F-Luc-5BoxB mRNA [4] (NOT1-depleted S2 cells) was “partially suppressed degradation of F-Luc-5BoxB mRNA”. For the same molecule, in the assay on F-Luc-5BoxB mRNA [5], the mRNA half-life result is on record as “shortening of the mRNA half-life”. Further, the “coimmunoprecipitation with CCR4” value with CCR4 (GFP-tagged) is “interacted with NOT1, NOT2, NOT3, CCR4, and CAF40”. For the same molecule, the “disruption of interaction by V186E substitution in CAF40” value in [6] (CAF40 V186E) is listed as “sufficient to disrupt the interaction with Bam in vitro”. Further, in assay [6] (CAF40 Y139D, G146W (2xMut)), the “disruption of interaction by 2xMut in CAF40” value was “sufficient to disrupt the interaction with Bam in vitro”. Besides, in the assay on F-Luc-5BoxB-A95C7-HhR, the “repression of deadenylation-resistant reporter” value was “repressed the expression of this reporter in S2 cells”. Moreover, in the assay on NOT2 (GFP-tagged), the “coimmunoprecipitation with NOT2” value is “interacted with NOT1, NOT2, NOT3, CCR4, and CAF40”. Also, in the assay on endogenous NOT2 (CAF40-null HEK293T), the “pull-down of endogenous NOT2, CAF40-null cells” value was “did not interact with endogenous NOT1, NOT2 and NOT3”. Moreover, the “pull-down of endogenous NOT2” value with endogenous NOT2 (setting [7]) is recorded as “pulled down all of the tested subunits”. Moreover, the interaction in pull-down result in the assay on Hs CN9BD–CAF40 complex is reported as “interacted only with the CN9BD–CAF40 module”. In the assay with Dm CAF40 (V186E), the “coimmunoprecipitation with CAF40 V186E” value is given as “sufficient to abolish binding to full-length Bam in cell lysates”. Moreover, in the assay on Dm CAF40 (GFP-tagged), the “coimmunoprecipitation with CAF40” value is “interacted with NOT1, NOT2, NOT3, CCR4, and CAF40”. For the same molecule, the “pull-down of endogenous NOT3, CAF40-null cells” value in the assay on endogenous NOT3 (CAF40-null HEK293T) is “did not interact with endogenous NOT1, NOT2 and NOT3”. In addition, in the assay with endogenous NOT3 (setting [7]), the “pull-down of endogenous NOT3” value is listed as “pulled down all of the tested subunits”.
